Laboratory results as given in paper PMC11977460 (European Heart Journal Open, 2025).

Experiments:
[1] = test system: SMAD2/3, NFATc3, ERK1/2, JNK, PKG/VASP in T2D rat hearts; format: in vivo; details: for cardiac cGMP-dependent pathway PKG/VASP (VASP phosphorylation): western blot, T2D lowered VASP phosphorylation by ≈60%
Method in brief: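 Ventricles came from diabetic rats after 6 weeks of peptide infusion (2 pmol·kg−1·min−1) or sacubitril in drinking water (18 mg·kg−1·day−1). Tissue was lysed in RIPA with protease and phosphatase inhibitors and protein assayed by Bradford. Western blots: 12% SDS-PAGE, PVDF, 5% BSA block, primaries overnight at 4°C, GAPDH reference, three blots per condition. Antibody arrays: 5 µg protein dot-blotted onto PVDF, then probed with GAPDH as internal control.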

[2] = test system: high-fat/streptozotocin-induced Type 2 diabetic (T2D) rats; assay: Blood glucose and physiological parameters; format: in vivo, rat; details: for food intake / urine output / water intake / body weight: T2D animals, Supplementary Figures S1 and S2; for food intake / urine output / water intake: 24 h metabolic cages; for fasting plasma glucose at Week 6: first set, untreated T2D rose further to ≈500 mg·dL−1 at Week 6
Method in brief: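 Male Wistar rats, 12 months old, 450 ± 25 g. Type 2 diabetes induced by a 60% kcal lard diet for 4 weeks, then three i.p. STZ doses of 40 mg·kg−1 (citrate, pH 4.5) on consecutive days; shams received citrate. Tail glucose was read by glucometer in conscious restrained rats after a 12-h fast. Treatment ran 6 weeks; rats were held singly in metabolic cages for 24 h before the end.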

[3] = test system: ANP/cGMP concentrations in T2D rats; assay: Cardiac and plasma ANP/cGMP measurement by ELISA; format: in vivo, rat; details: for increase in cardiac cGMP levels vs. T2D: acetylated samples, T2D tended to decrease ≈50%, n = 4-6; for increase in ANP plasma concentration: non-significant for MANP, P = 0.0967
[4] = test system: neprilysin (NEP); details: cited from earlier work
[5] = test system: myocardial fibrosis in T2D rat hearts; assay: Myocardial fibrosis histology and immunofluorescence; format: in vivo; details: first set, 2 pmol·kg−1·min−1 s.c., 6 weeks; for decrease in WGA staining (extracellular matrix): n = 5-6; for decrease in Masson's trichrome staining: n = 6
[6] = target: insulin-degrading enzyme (IDE); details: relative to ANP; cited from earlier work
[7] = test system: cultured rat cardiac fibroblasts; assay: Sircol collagen secretion assay on cell supernatants; format: cell-based; details: 100 pM, 24 h, n = 6 independent cultures
Method in brief: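 Rat ventricular fibroblasts, isolated by collagenase digestion, were adhesion-selected and cultured 5 days in DMEM with 10% FBS. They were then exposed to peptide at 100 pM for 24 h. Culture supernatants were used directly in the Sircol dye-binding assay, with pellets rinsed and dissolved in alkali reagent; collagen was read against standards. Six independent cultures were run.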

[8] = test system: cultured rat cardiac fibroblasts; assay: Western blots of SMAD2/3 and PKG/VASP in high-glucose-treated fibroblasts; format: cell-based; details: high glucose 24 h with 100 pM peptide, western blot; for decrease in SMAD2 phosphorylation levels: n = 3; for activation of PKG/VASP pathway (VASP phosphorylation at serine 239): n = 5
Method in brief: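 Day-5 cultures of rat ventricular fibroblasts were given high glucose for 24 h, with or without peptide at 100 pM. Cells were lysed in RIPA with protease and phosphatase inhibitors, and proteins were separated by 12% SDS-PAGE and blotted to PVDF. Membranes were blocked in 5% BSA and probed overnight at 4°C, with GAPDH as housekeeper. Blots came from three or five independent cultures.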

[9] = test system: mongrel dogs; details: mongrel dogs following peptide administration; cited from earlier work
[10] = test system: cultured rat cardiac fibroblasts; assay: MTT proliferation assay; format: cell-based; details: 100 pM, 24 h, n = 6 independent cultures
Method in brief: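 Ventricular fibroblasts came from normal Wistar rats by collagenase type V digestion and differential centrifugation, then were selected by 2-h adhesion in DMEM with 10% heat-inactivated FBS. On day 5 of culture, cells were exposed to peptide at 100 pM for 24 h. MTT (0.5 mg·mL−1 in Tyrode) was added for 1 h at 37°C and formazan dissolved in DMSO for absorbance reading. Six independent cultures were run.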

[11] = regulated by clearance receptor (NPR-C) and peptidases; cited from earlier work
[12] = test system: cardiac collagen in T2D rat hearts; format: in vivo; details: first set; Sircol assay; 2 pmol·kg−1·min−1 s.c., 6 weeks; n = 5-6
Method in brief: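 Ventricular tissue came from diabetic rats after 6 weeks of pump-delivered peptide at 2 pmol·kg−1·min−1. Tissue was homogenized in acid-pepsin and reacted with Sircol dye. Collagen-dye pellets were spun down, rinsed with acetic acid and dissolved in alkali reagent. Soluble collagen was read as absorbance at 550 nm against standards.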

[13] = first set, ELISA on ventricular tissue, 2 pmol·kg−1·min−1 s.c., 6 weeks, n = 6

| Compound | food intake [2] | urine output [2] | water intake [2] | body weight [2] | increase in cardiac ANP levels vs. T2D ([3]; second set, ELISA, n = 5-7) | cardiac cGMP-dependent pathway PKG/VASP (VASP phosphorylation) ([1]; first set, n = 3) | decrease in WGA staining (extracellular matrix) [5] | decrease in Masson's trichrome staining [5] | fasting plasma glucose at Week 6 ([2]; T2D rats) | decrease in collagen secretion [7] | decrease in SMAD2 phosphorylation levels [8] | activation of PKG/VASP pathway (VASP phosphorylation at serine 239) [8] | increase in cardiac ANP levels vs. T2D [3, 13] | increase in cardiac cGMP levels vs. T2D ([3]; first set, ELISA) | increase in ANP plasma concentration ([3]; first set, ELISA, n = 6) | increase in plasma ANP [9] [fold] | increase in plasma cGMP [9] [fold] | decrease in fibroblast proliferation [10] | half-life [11] [min] | further results |
| --- | --- | --- | --- | --- | --- | --- | --- | --- | --- | --- | --- | --- | --- | --- | --- | --- | --- | --- | --- | --- |
| CCOC(=O)[C@H](C)C[C@@H](Cc1ccc(-c2ccccc2)cc1)NC(=O)CCC(=O)O [SACU, Sacubitril sodium] | reduced | reduced | reduced | without affecting the body weight | ≈ 50% |  |  |  |  |  |  |  |  |  |  |  |  |  |  | level of ERK1/2 phosphorylation relative to GAPDH ([1]; second set, antibody array, n = 4): decreased; metabolic profile (blood glucose) ([2]; second set, T2D rats, SACU 18 mg·kg−1·day−1 in drinking water): same metabolic profiles as their counterparts |
| M-atrial natriuretic peptide [MANP] | reduced | reduced | reduced | without affecting the body weight |  | restored this pathway | ≈ 75% | ≈ 80% | remained unchanged | ≈ 30% | ≈ 55% | ≈ 2.3 fold | ≈ 2 fold | ≈ 5 fold | ≈ 20% | ~1.5 | ~1.5 | ≈ 20% |  | resistance to NEP degradation [4]: resistant to NEP degradation; cardiac NFATc3 activation (phosphorylated inactivated protein levels) ([1]; first set, antibody array vs T2D controls, n = 4): significantly reduced NFATc3 activation; cardiac ERK1/2 activation (pERK/ERK) ([1]; first set, antibody array, T2D hearts, n = 4): markedly attenuated; lower SMAD3 phosphorylation levels compared with T2D animals ([1]; first set, cardiac tissue western blot, 2 pmol·kg−1·min−1 s.c., 6 weeks, n = 3): ≈ 55%; IC50 with insulin-degrading enzyme (IDE), higher than ANP [6]: 30 fold |
| atrial natriuretic peptide [ANP] | reduced | reduced | reduced | without affecting the body weight | no noticeable effect | restored this pathway | ≈ 50% | ≈ 50% | remained unchanged | ≈ 30% | ≈ 55% | ≈ 2.3 fold | no noticeable effect | attenuated | no noticeable effect | ~1.5 | ~1.5 | ≈ 20% | 3 | increase in cardiac soluble collagen [12]: ≈ 25%; plasma ANP levels ([3]; second set, ELISA, n = 5-7): no noticeable effect |
| brain natriuretic peptide [BNP] |  |  |  |  |  |  |  |  |  |  |  |  |  |  |  |  |  |  | 20 |  |
